# Calls of active or inactive are those of the source. The rule behind the calls is not given here.
# Columns and labels:
# [1] = tested on: SARS coronavirus Urbani; assay: Irreversible inhibition of SARS coronavirus Urbani 3CL protease (9985 to 10902) at 1 uM using TAMRA-SITSAVLQSGFRKMK(DABCYL)-OH as substrate measured for 10 mins by FRET assay relative to control
# [2] = tested on: SARS-CoV; assay: Antiviral activity against SARS COV-1 infected in monkey vero 76 cells assessed as reduction in virus-induced cytopathic effect measured after 66 hrs by neutral red method or cell titer glo-based luminescence assay; type: functional, organism-based; conditions: Severe acute respiratory syndrome-related coronavirus
# [3] = Reversible inhibition of SARS coronavirus Urbani 3CL protease(9985 to 10902) using TAMRA-SITSAVLQSGFRKMK(DABCYL)-OH as substrate measured for 10 mins by FRET assay
# Summary of the method: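 SARS CoV-1 3CLpro FRET assay; each value calculated from at least eight data points, with at least two independent determinations.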
# [4] = Permeability of compound in human Caco-2 cells; type: ADME, cell-based
# [5] = Volume of distribution at steady state in monkey at 4 mg/kg, iv; type: ADME, organism-based, Macaca mulatta; conditions: rhesus monkey, in vivo
# [6] = tested on: Hepatitis C virus; assay: Antiviral activity against Hepatitis C virus replicon infected in human Huh-7 cells assessed as reduction in viral RNA synthesis measured after 24 to 72 hrs by Trizol reagent based RT-PCR analysis; type: functional, organism-based, Hepacivirus hominis
# [7] = target: thrombin (Homo sapiens, UniProt P00734); assay: Inhibition of human thrombin at 10 uM relative to control
# [8] = Cytotoxicity against African green monkey Vero 76 cells measured after 66 hrs by neutral red method or cell titer glo-based luminescence assay; conditions: chlorocebus sabaeus
# [9] = Half-life in monkey at 4 mg/kg, iv; type: ADME, organism-based, Macaca mulatta; conditions: rhesus monkey, in vivo
# [10] = tested on: Human coronavirus 229E; assay: microbe, parasite or virus in culture; conditions: MRC5, 96 h
# [11] = Clearance in dog at 2 mg/kg, iv; conditions: in vivo
# [12] = target: Neutrophil elastase (Homo sapiens, UniProt P08246); assay: Inhibition of human leukocyte elastase
# Neutrophil elastase, sequence (P08246 whole entry): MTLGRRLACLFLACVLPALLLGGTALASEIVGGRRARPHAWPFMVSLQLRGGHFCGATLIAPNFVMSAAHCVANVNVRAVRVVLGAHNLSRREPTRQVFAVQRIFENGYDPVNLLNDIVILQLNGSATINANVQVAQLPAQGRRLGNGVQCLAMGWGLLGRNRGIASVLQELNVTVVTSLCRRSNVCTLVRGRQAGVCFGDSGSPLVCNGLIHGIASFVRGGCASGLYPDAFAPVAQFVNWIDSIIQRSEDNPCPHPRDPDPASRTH
# [13] = Volume of distribution at steady state in rat at 2 mg/kg, iv; type: ADME, organism-based; conditions: in vivo
# [14] = target: T1, Cathepsin D (Homo sapiens, UniProt P07339); assay: Inhibition of human cathepsin D at 10 uM relative to control
# T1 sequence (P07339 65-162 limits assumed): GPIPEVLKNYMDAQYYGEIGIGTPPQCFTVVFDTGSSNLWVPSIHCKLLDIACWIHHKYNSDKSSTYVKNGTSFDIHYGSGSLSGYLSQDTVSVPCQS
# T1 sequence (P07339 169-412 limits assumed): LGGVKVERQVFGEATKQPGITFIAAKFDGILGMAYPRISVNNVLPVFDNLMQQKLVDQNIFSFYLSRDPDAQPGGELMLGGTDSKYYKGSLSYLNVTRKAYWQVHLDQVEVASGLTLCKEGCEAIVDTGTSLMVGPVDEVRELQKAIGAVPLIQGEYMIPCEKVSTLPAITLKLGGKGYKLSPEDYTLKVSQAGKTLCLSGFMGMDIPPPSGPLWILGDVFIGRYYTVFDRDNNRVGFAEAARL
# [15] = tested on: chymotrypsin; assay: Inhibition of human chymotrypsin at 10 uM relative to control
# [16] = Cytotoxicity against human HuH-7 cells assessed as reduction in cell viability; type: cell-based
# [17] = tested on: Human coronavirus 229E; assay: Antiviral activity against Human coronavirus 229E infected in human MRC5 cells assessed as reduction in virus-induced cytopathogenicity incubated for 4 days in presence of p-glycoprotein inhibitor CP100356 by XTT dye based assay; type: functional, organism-based; conditions: time 4.0 day
# Summary of the method: (§1)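 P-glycoprotein transport inhibitor CP-100356 co-dosed at a fixed 0.5 µM throughout a full dose-response of the test inhibitor in the antiviral cytopathic assay.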
# [18] = Aqueous solubility of compound in 2.5% w/v SBECD, pH 7.4 5 mM citrate buffer, made isotonic with 4.25% dextrose formulation; type: physicochemical; conditions: 2.5% w/v SBECD in citrate buffer
# [19] = AUC in rat at 2 mg/kg, iv; type: ADME, organism-based; parameters: dose 2 mg/kg; conditions: in vivo
# [20] = Cytotoxicity against human MRC5 cells assessed as reduction in cell viability after 1 to 5 days by XTT dye based assay; conditions: time 1-5 day
# [21] = tested on: Human immunodeficiency virus 1; assay: Antiviral activity against HIV-1-RF infected in human H9 cells assessed as reduction in virus-induced cytopathogenicity incubated for 7 days by XTT dye based analysis; type: functional, organism-based; conditions: Human immunodeficiency virus 1, RF, H9, 168 h
# [22] = tested on: rhinovirus B14; assay: Antiviral activity against Human rhinovirus 14 infected in human H1-HeLa cells assessed as reduction in virus-induced cytopathogenicity incubated for 2 to 5 days by XTT dye based analysis; type: functional, organism-based; conditions: Rhinovirus B
# [23] = Inhibition of human chymotrypsin
# [24] = Metabolic stability in human liver microsomes assessed as half life; type: ADME, Microsome
# [25] = target: T2, Caspase-2 (Homo sapiens, UniProt P42575); assay: Inhibition of human Caspase 2 at 10 uM relative to control
# T2 sequence (P42575 170-325 limits assumed): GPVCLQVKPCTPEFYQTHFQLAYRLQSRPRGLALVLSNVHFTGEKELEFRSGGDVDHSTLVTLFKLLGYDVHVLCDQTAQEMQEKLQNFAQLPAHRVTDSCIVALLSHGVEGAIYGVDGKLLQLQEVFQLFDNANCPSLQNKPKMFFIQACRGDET
# T2 sequence (P42575 334-452 limits assumed): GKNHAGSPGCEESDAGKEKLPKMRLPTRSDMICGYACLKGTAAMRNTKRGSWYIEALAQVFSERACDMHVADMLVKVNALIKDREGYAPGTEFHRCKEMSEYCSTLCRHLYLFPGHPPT
# [26] = target: leukocyte (neutrophil) elastase (Homo sapiens, UniProt P08246); assay: Inhibition of human leukocyte elastase at 10 uM relative to control
# leukocyte (neutrophil) elastase, sequence (P08246 whole entry): as the sequence (P08246 whole entry) above
# [27] = tested on: Human betaherpesvirus 5; assay: Antiviral activity against Human cytomegalovirus AD169 infected in human MRC5 cells assessed as reduction in viral replication measured after 5 days by ELISA; type: functional, cell-based; conditions: Human betaherpesvirus 5, AD169, MRC5, 120 h
# [28] = target: T2, Caspase-2; assay: Inhibition of human Caspase 2
# [29] = tested on: SARS-CoV; assay: Antiviral activity against SARS COV-1 infected in monkey Vero 76 cells assessed as reduction in virus-induced cytopathic effect measured after 66 hrs in presence of p-glycoprotein inhibitor CP100356 by neutral red method or cell titer glo-based luminescence assay; type: functional, organism-based; conditions: Severe acute respiratory syndrome-related coronavirus, Vero 76, 66 h; summary of the method: as §1
# [30] = target: T3, Cathepsin B (Homo sapiens, UniProt P07858); assay: Inhibition of human cathepsin B
# [31] = tested on: pepsin; assay: Inhibition of human pepsin at 10 uM relative to control
# [32] = Inhibition of SARS-CoV-2 3CL protease using DABCYLKTSAVLQ-SGFRKME-EDANS as peptide substrate in presence of PF-00835231 inhibitor incubated for 60 mins by FRET assay; parameters: species or system Severe acute respiratory syndrome coronavirus 2
# [33] = tested on: Hepacivirus hominis; assay: Inhibition of HCV protease at 10 uM relative to control
# [34] = Inhibition of HRV protease; parameters: species or system Human rhinovirus sp.
# [35] = Half-life in rat at 2 mg/kg, iv; type: ADME, organism-based; conditions: in vivo
# [36] = Aqueous solubility of compound in 2.5% w/v HPCD formulation; type: physicochemical; conditions: 2.5% w/v HPCD in water
# [37] = Cytotoxicity against human MRC5 cells assessed as reduction in cell viability incubated for 4 days by XTT dye based assay; conditions: time 4 day
# [38] = target: Prothrombin (Homo sapiens, UniProt P00734); assay: Inhibition of human thrombin
# [39] = target: Human immunodeficiency virus type 1 protease (Human immunodeficiency virus 1) (UniProt Q72874); assay: Inhibition of HIV1 protease at 10 uM relative to control
# [40] = Cytotoxicity against human H1-HeLa cells assessed as reduction in cell viability measured after 2 to 5 days by XTT assay; type: cell-based; conditions: time 2-5 day
# [41] = Half life in dog at 2 mg/kg, iv; type: ADME, organism-based, Canis lupus familiaris; conditions: in vivo
# [42] = Aqueous solubility of compound in 2.5% w/v SBECD, pH 7.4 5 mM phosphate buffer, made isotonic with 4.25% dextrose formulation; type: physicochemical; conditions: 2.5% w/v SBECD in phosphate buffer, dose 4.6 mg/ml
# [43] = AUC in dog at 2 mg/kg, iv; type: ADME, organism-based, Canis lupus familiaris; parameters: dose 2 mg/kg; conditions: in vivo
# [44] = Inhibition of HCV protease; parameters: species or system Hepacivirus hominis
# [45] = AUC in monkey at 4 mg/kg, iv; type: ADME, organism-based, Macaca mulatta; parameters: dose 4 mg/kg; conditions: rhesus monkey, in vivo
# [46] = target: Human immunodeficiency virus type 1 protease (Human immunodeficiency virus 1, UniProt Q72874); assay: Inhibition of HIV1 protease
# [47] = Inhibition of Human coronavirus 229E protease
# [48] = target: T1, Cathepsin D; assay: Inhibition of human cathepsin D
# [49] = Inhibition of human pepsin
# [50] = Cytotoxicity against human H9 cells assessed as reduction in cell viability incubated for 7 days by XTT dye based analysis; conditions: time 7 day
# [51] = Volume of distribution at steady state in dog at 2 mg/kg, iv; type: ADME, organism-based, Canis lupus familiaris; conditions: in vivo, read-out: Vdss
# [52] = tested on: rhinovirus A16; assay: Antiviral activity against Human rhinovirus 16 infected in human H1-HeLa cells assessed as reduction in virus-induced cytopathogenicity incubated for 2 to 5 days by XTT dye based analysis; type: functional, organism-based; conditions: Rhinovirus A
# [53] = target: T3, Cathepsin B; assay: Inhibition of human cathepsin B at 10 uM relative to control
# [54] = Solubility of the compound in vehicle formulations; type: physicochemical
# [55] = Glutathione reactivity in pH 7.8 Tris buffer assessed as half-life at 1 uM measured after 30 mins by LC/MS analysis; type: ADME
# [56] = Metabolic stability in human plasma assessed as half-life at 1 uM incubated for 60 mins by LC/MS analysis; type: ADME, cell-free
# [57] = tested on: SARS coronavirus Urbani; assay: Irreversible inhibition of SARS coronavirus Urbani 3CL protease (9985 to 10902) assessed as first order inhibition rate constant (Kobs/I ratio) using TAMRA-SITSAVLQSGFRKMK(DABCYL)-OH as substrate measured for 10 mins by FRET assay
# Summary of the method: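 SARS CoV-1 3CL protease activity was monitored by a FRET read-out. Irreversible, time-dependent inactivation was expressed as kobs/I. Each value was calculated from at least eight data points, with at least two independent determinations.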
smiles,measurement,setting,value
CC(C)C[C@H](NC(=O)OC(C)(C)C)C(=O)N[C@@H](C[C@@H]1CCNC1=O)C(=O)COC(=O)c1c(Cl)cccc1Cl,inhibition,[1],24%
COc1cccc2[nH]c(C(=O)N[C@@H](Cc3ccccc3)C(=O)N[C@@H](C[C@@H]3CCNC3=O)C(=O)CO)cc12,EC50,[2],47 µM
same,IC50,[3],0.103 µM
same,permeability,[4],Impermeable
COc1cccc2[nH]c(C(=O)N[C@@H](CC(C)C)C(=O)N[C@@H](C[C@@H]3CCNC3=O)C(=O)CO)cc12 [PF-00835231],Vdss,[5],0.6 L/kg
same,EC50,[6],> 320 µM
same,inhibition at 10 µM,[7],-28%
same,CC50 at 66 h,[8],452 µM
same,t1/2,[9],1.6 min
same,EC50,[10],0.009 µM
same,clearance,[11],10.5 mL/min/kg
same,IC50,[12],> 10 µM
same,Vdss,[13],1.2 L/kg
same,inhibition at 10 µM,[14],3%
same,inhibition at 10 µM,[15],8%
same,CC50,[16],> 320 µM
same,Activity,[17],Active
same,solubility,[18],4600 µg/mL
same,AUC,[19],1200 ng·h/mL
same,CC50,[20],> 100 µM
same,EC50,[21],> 32 µM
same,EC50,[22],> 100 µM
same,IC50,[23],> 10 µM
same,half-life,[24],1.78 h
same,inhibition at 10 µM,[25],-20%
same,inhibition at 10 µM,[26],-31%
same,EC50,[27],> 100 µM
same,IC50,[28],> 10 µM
same,EC50,[29],1.1 µM
same,IC50,[30],1.3 µM
same,inhibition at 10 µM,[31],-2%
same,IC50,[32],0.00027 µM
same,inhibition,[33],16%
same,IC50,[34],1.7 µM
same,t1/2,[35],1 min
same,solubility,[36],6600 µg/mL
same,CC50 at 96 h,[37],> 40 µM
same,IC50,[38],> 10 µM
same,IC50,[3],0.004 µM
same,inhibition,[39],0%
same,CC50,[40],> 1260 µM
same,half-life,[41],1.3 h
same,solubility,[42],4600 µg/mL
same,AUC,[43],3800 ng·h/mL
same,IC50,[44],> 10 µM
same,AUC,[45],3800 ng·h/mL
same,IC50,[46],> 10 µM
same,IC50,[47],0.004 µM
same,IC50,[48],> 10 µM
same,IC50,[49],> 10 µM
same,permeability,[4],Impermeable
same,CC50 at 168 h,[50],> 32 µM
same,Vd,[51],0.4 L/kg
same,EC50,[52],> 100 µM
same,inhibition at 10 µM,[53],93%
COc1cccc2[nH]c(C(=O)N[C@@H](CC(C)C)C(=O)N[C@@H](C[C@@H]3CCNC3=O)C(=O)COC(=O)c3c(Cl)cccc3Cl)cc12,solubility,[54],Insoluble
same,half-life at 1 µM,[55],> 1 h
same,EC50,[2],0.29 µM
same,half-life at 1 µM,[56],> 4 h
same,K,[57],63000 M⁻¹ s⁻¹
COc1cccc2[nH]c(C(=O)N[C@@H](CC(C)C)C(=O)N[C@@H](C[C@@H]3CCNC3=O)C(=O)COC(=O)c3c(F)cccc3F)cc12,K,[57],12800 M⁻¹ s⁻¹
COc1cccc2[nH]c(C(=O)N[C@@H](CCC(C)C)C(=O)N[C@@H](C[C@@H]3CCNC3=O)C(=O)CO)cc12,EC50,[2],33 µM
same,IC50,[3],0.034 µM
same,permeability,[4],Impermeable

# Source: ChEMBL document CHEMBL4699574, “Discovery of Ketone-Based Covalent Inhibitors of Coronavirus 3CL Proteases for the Potential Therapeutic Treatment of COVID-19” (J Med Chem, 2020)
